Source: PubChem BioAssay (several laboratories)
Most compounds without a hit are left out; they make up all but 5.4% or so of the library.
tolC growth inh – E. coli tolC mutant growth inhibition; hit rate 2.2% among 65,000; growth inhibition, % at 10 µM (by protocol); E. coli BW25113 tolC mutant growth, OD615;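 active = growth inhibition at or above a cutoff equal to the mean over every tested compound plus 3 SD, cut at about 60% in these data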;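 also: growth measured after 20 h incubation at 37 °C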
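Test system – E. coli BW25113 ΔtolC::kan, tolC deletion mutant strain · Detection – OD at 615 nm · Buffer or medium – LB with kanamycin 50 µg/mL · Times – 20 h compound exposure of bacteria at 37 °C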
Ecoli WT expand – growth inhibitors of E. coli BW25113 wild type. OD600 absorbance. hit rate 0.15% among 98,000. AID 710. growth inhibition, % at 100 µM;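 active = growth inhibition above about 50% at one test dose, limit read from the data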;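 also: growth measured after 20 h incubation at 37 °C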
PLAP activator – human PLAP activation. AID 696. hit rate 1.2% among 96,000. purified PLAP enzyme, luminescent substrate read-out; active compounds read high. activation fold at 20 µM; in the data active = activation fold above about 2
Target sequence (P05187 whole entry, looked up): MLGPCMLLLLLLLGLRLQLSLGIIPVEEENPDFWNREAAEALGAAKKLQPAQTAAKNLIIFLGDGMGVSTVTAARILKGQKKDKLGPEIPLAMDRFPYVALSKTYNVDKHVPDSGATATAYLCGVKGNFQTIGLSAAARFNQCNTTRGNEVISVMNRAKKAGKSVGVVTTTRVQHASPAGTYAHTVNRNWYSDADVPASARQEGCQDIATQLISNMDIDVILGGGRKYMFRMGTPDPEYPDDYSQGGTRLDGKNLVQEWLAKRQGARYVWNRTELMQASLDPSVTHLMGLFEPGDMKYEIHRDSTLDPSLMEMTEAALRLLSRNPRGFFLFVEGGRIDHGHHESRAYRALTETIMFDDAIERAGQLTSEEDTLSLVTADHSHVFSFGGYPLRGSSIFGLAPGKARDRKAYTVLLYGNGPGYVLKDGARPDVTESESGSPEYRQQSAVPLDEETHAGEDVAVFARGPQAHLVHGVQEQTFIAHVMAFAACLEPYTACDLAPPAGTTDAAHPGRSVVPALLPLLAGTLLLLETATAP
PostGolgi yeast – growth inhibition of a yeast mutant, post-Golgi transport screen. post-Golgi transport phenotypic cell assay. inhibition, % at 10 µM. hit rate 0.9% among 98,000;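 also: yeast cells grown in 1536-well plates; yeast grown about 18 h at 30C before absorbance read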
HePTP inhibitor – inhibitors of human HePTP phosphatase; recombinant HePTP phosphatase activity, OD absorbance; hit rate 0.64% among 110,000; inhibition, % at 20 µM; in the data active = inhibition above about 50%;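 also: plate controls were vehicle for no effect and reference inhibitor for full effect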
PostGolgi ctrl – growth of the yeast control strain, post-Golgi counter-screen; efflux-deficient yeast background strain, growth absorbance A615, 16 h; inhibition, % at 10 µM; hit rate 5% among 98,000; AID 738
Starred values were filed as active, the others as inactive; · = no result given. Rule as the data show it, unless noted: active = inhibition above about 30%; inactive = the rest.

SMILES	tolC growth inh	Ecoli WT expand	PLAP activator	PostGolgi yeast	HePTP inhibitor	PostGolgi ctrl
Cc1cc([N+](=O)[O-])ccc1NC(=S)NC(=O)C(c1ccccc1)c1ccccc1	·	-16.0	1.1	7.4	·	45.8*
Cc1nc(CS(=O)(=O)c2ccc(Cl)cc2)cc(N2CCOCC2)n1	·	0.0	0.9	11.7	·	-3.4
Cc1ccccc1OCCCCc1c(C)n[nH]c1C	100.0*	9.0	1.3	1.9	3.7	45.5*
Cc1cccc(S(=O)(=O)c2c(N)n(/N=C/c3ccco3)c3nc4ccccc4nc23)c1	12.1	-10.0	1.6	5.7	4.9	32.4*
Cc1ccc(-c2nc3cccnc3o2)cc1NC(=O)COc1ccc(C(C)(C)C)cc1	·	5.0	1.4	5.2	-3.9	42.5*
COC(=O)c1cc(NC(=O)c2ccc(C(C)C)cc2)cc(C(=O)OC)c1	·	·	·	·	-11.7	·
COc1ccc(-c2nc(C#N)c(N3CCc4ccccc4C3)o2)cc1OC	·	-8.0	1.1	4.6	·	32.9*
COc1ccc(CCNC(=O)C2CCN(Cc3nc(-c4ccc(Cl)cc4)oc3C)CC2)cc1OC	3.7	·	·	·	-4.9	·
O=S(=O)(N/N=C1\CC(c2ccccc2)Oc2ccccc21)c1ccccc1 (stereo not drawn)	·	1.0	1	2.6	·	19.6
Cc1cccc(Nc2nc(N3CCCC3)nc(N3CCCC3)n2)c1	·	-1.0	0.9	1.9	·	38.0*
COCCNC(=O)C1CC(c2cccc(OC)c2)=NO1 (stereo not drawn)	-14.8	6.0	1	8.2	9.6	36.5*
COc1ccc(N(CC(=O)Nc2ccccc2OC)S(=O)(=O)c2ccccc2)cc1Cl	·	·	·	·	-7.6	·
O=C(NNC1=C(C(=O)C(F)(F)F)CCC1)c1ccccc1O	·	18.0	1.8	3.3	·	1.5
Cc1cccc(Nc2ncccc2C(=O)NCc2cccs2)c1C	·	-15.0	0.7	-7.5	·	33.9*
CCOC(=O)c1c(N)sn(-c2ccccc2C)c1=S	11.4	3.0	1	-36.4	-5.3	10.0
O=C1CCc2cc(S(=O)(=O)NC(Cc3ccccc3)C(=O)NCCC3=CCCCC3)ccc2N1 (stereo not drawn)	·	4.0	1.9	-2.2	·	2.7
COc1ccc(S(=O)(=O)NCCSCc2cccc(C)c2)cc1Br	·	-20.0	0.8	-0.5	·	37.5*
Cc1ccc(-n2cc3c(-c4cccc(Br)c4)nnc(C)c3n2)cc1	·	-10.0	1.4	98.7*	·	41.1*
Cc1cc(C(=O)NNC(=S)NCC(C)C)no1	·	3.0	1.8	1.3	·	-1.5
O=C(c1ccccc1C(=O)N1CCN(c2ccccc2F)CC1)N1CCN(c2ccccc2F)CC1	15.8	3.0	1.5	9.0	2.7	12.7
N#Cc1cnn2c1nc(N1CCOCC1)c1ccccc12	·	-8.0	0.9	7.8	·	14.5
Cc1ccccc1Cn1cnc2c([N+](=O)[O-])c(C)c(C)cc21	·	2.0	0.9	14.5	·	40.2*
O=C(c1ccco1)N(CC1CCCO1)c1nc(-c2ccccc2)cs1 (stereo not drawn)	44.0	-11.0	1.5	-0.2	2.3	20.8
Cc1cccc(N2CCN(C(=O)CCCSc3nc4ccccc4[nH]3)CC2)c1C	·	-10.0	1.5	10.2	·	38.8*
Cc1nn(C)c(Oc2ccccc2)c1CCNS(=O)(=O)c1ccccc1	·	8.0	1.4	-20.7	·	37.5*
SMILES	tolC growth inh	Ecoli WT expand	PLAP activator	PostGolgi yeast	HePTP inhibitor	PostGolgi ctrl
O=c1nc(-c2ccccc2)c2cc(SC(F)(F)F)ccc2[nH]1	·	·	·	·	5.6	·
Cc1ccc(S(=O)(=O)N/N=C2/CC(c3ccccc3)Oc3ccccc32)cc1 (stereo not drawn)	·	-7.0	1.1	10.1	·	32.7*
Cc1ccc(/C=C(\NC(=O)c2ccc(C)cc2)c2nc(=S)[nH][nH]2)cc1	·	12.0	1.3	-0.2	·	22.2
Cc1cc(NC(=O)c2cc3nc(C4CC4)cc(C(F)(F)F)n3n2)no1	-17.5	-5.0	0.9	11.6	5.9	31.0*
Cc1ccc(Nc2ncccc2C(=O)NCc2cccs2)c(C)c1	·	-22.0	0.9	-2.0	·	44.1*
O=C(CSc1ncn[nH]1)Nc1nnc(-c2ccccc2)s1	14.7	0.0	2.3*	-0.8	-7.1	5.9
CC1=CCC2C(=O)N(c3cccc(C(=O)N(C)C4CCCCC4)c3)C(=O)C2C1 (stereo not drawn)	-1.1	6.0	1.7	4.7	6.0	3.8
CCc1ccc(NC(=O)c2ccc(C)c([N+](=O)[O-])c2)cc1	·	·	·	·	7.1	·
Cc1cccc2cc(-c3nc4c(C)cccn4c3NCc3ccco3)c(=O)[nH]c12	·	-1.0	0.8	44.3*	·	56.2*
